According to ChEMBL document CHEMBL1156781, “The binding of synthetic retinoids to lipocalin beta-lactoglobulins” (J Med Chem, 2010):
In brackets after ≈: the same amount, converted by molar mass. Activity calls are given as the source filed them. The rule behind the calls is not given here.

What was measured:
[1] = (§1) Binding affinity to reindeer beta-lactoglobulin by fluorescence spectroscopy; parameters: species or system Rangifer tarandus
[2] = Solubility assessed as aggregate formation at <= pH 4 by dynamic light scattering method; format: physicochemical; conditions: buffer
Summary of the method: (§2)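 Retinoids diluted in acid buffer spanning pH 2.0 to 7.0 and examined by dynamic light scattering for aggregate signal.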

[3] = biological target: T1, Beta-lactoglobulin (Bos taurus) (UniProt P02754); experiment: Binding affinity to bovine beta-lactoglobulins assessed as aggregate diameter size formed at 200 uM by dynamic light scattering method
T1 sequence (whole entry): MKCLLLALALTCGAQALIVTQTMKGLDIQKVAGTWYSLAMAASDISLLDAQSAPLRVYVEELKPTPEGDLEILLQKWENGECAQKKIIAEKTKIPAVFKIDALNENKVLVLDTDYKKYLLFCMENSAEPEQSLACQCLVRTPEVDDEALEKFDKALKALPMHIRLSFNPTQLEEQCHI
Summary of the method: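 Retinoid at 200 μM diluted in PBS and measured by dynamic light scattering as mean intensity and particle diameter (kCps/nm). Bovine βLG was then added to the cuvette at 50 μM, and a second run followed a 30 min stabilization phase.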

[4] = Solubility in PBS assessed as aggregate diameter size at 200 uM by dynamic light scattering method
[5] = biological target: T1, Beta-lactoglobulin (Bos taurus); experiment: Binding affinity to bovine beta-lactoglobulins at 100 uM by ultrafiltration/HPLC method
Summary of the method: (§3)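 Ultrafiltration sampling with HPLC analysis. Ligand at 100 μM was allowed to interact with βLG at 50 μM, and the fraction of ligand found in the retentate was quantified as a percentage.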

Rangifer tarandus [6] = experiment: Binding affinity to reindeer beta-lactoglobulin at 100 uM by ultrafiltration/HPLC method; summary of the method: as §3
[7] = biological target: T1, Beta-lactoglobulin (Bos taurus); experiment: (§4) Binding affinity to bovine beta-lactoglobulins by fluorescence spectroscopy
Rangifer tarandus [8] = experiment: as §1
[9] = Solubility assessed as lowest drug level in which detectable aggregates formed by dynamic light scattering method; format: physicochemical
Summary of the method: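 Retinoid dilutions in PBS measured by dynamic light scattering. The critical concentration is the lowest level giving DLS-detectable aggregates. Concentrations ran up to 200 μM.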

[10] = Solubility assessed as aggregate formation at >= pH 5 by dynamic light scattering method; format: physicochemical; conditions: buffer; summary of the method: as §2
Beta-lactoglobulin = biological target: T2, Beta-lactoglobulin (Bos taurus, UniProt P02754); experiment: as §4
T2 sequence (P02754 whole entry): T1 sequence (whole entry)

## CC1=C(/C=C/C(C)=C/C=C/C(C)=C/CO)C(C)(C)CCC1 [RETINOL]
[1]
  Kd: 200 nM
[2]
  solubility: Insoluble
[3]
  Activity: 129 nm
[4]
  Activity: 972.2 nm
[5]
  Activity: 7.9%
Rangifer tarandus [6]
  Activity: 7.6%

## C/C(=C\c1ccc(C(=O)O)cc1)c1ccc2c(c1)C(C)(C)CCC2(C)C
[7]
  Activity: Active
Rangifer tarandus [8]
  Activity: Active
[9]
  solubility: 50 µM (≈ 17.4 µg/mL)
[3]
  Activity: 243 nm
[4]
  Activity: 848.5 nm
[10]
  solubility: Insoluble
[5]
  Activity: Active
Rangifer tarandus [6]
  Activity: Active

## CC1=C(/C=C/c2ccc(/C=C/C(=O)O)cc2)C(C)(C)CCC1
Beta-lactoglobulin
  Kd: 153 nM
[1]
  Kd: 107 nM
[2]
  solubility: Insoluble
[9]
  solubility: 100 µM (≈ 29.6 µg/mL)
[3]
  Activity: 188 nm
[4]
  Activity: 668.7 nm
[5]
  Activity: 29.1%
Rangifer tarandus [6]
  Activity: 18.8%

## COC(=O)/C=C/c1ccc(/C=C/C2=C(C)CCCC2(C)C)cc1
[7]
  Activity: Active
[3]
  Activity: 276 nm
[4]
  Activity: 791.6 nm
[10]
  solubility: Insoluble
[5]
  Activity: 7%
Rangifer tarandus [6]
  Activity: 11%

## CC1=C(/C=C/C(C)=C/C=C/C(C)=C/C(=O)Nc2ccc(O)cc2)C(C)(C)CCC1 [FENRETINIDE]
[7]
  Activity: Active
Rangifer tarandus [8]
  Activity: Active
[9]
  solubility: 100 µM (≈ 39.2 µg/mL)
[3]
  Activity: 424 nm
[4]
  Activity: 818.1 nm
[10]
  solubility: Insoluble
[5]
  Activity: Active
Rangifer tarandus [6]
  Activity: Active
